According to ChEMBL document CHEMBL5370635, “Structure-Based Design and Synthesis of Potent and Selective KRAS G12D Inhibitors” (ACS Med Chem Lett, 2023):

Tests used:
GTPase KRas [1] = target: T1, GTPase KRas (Homo sapiens, UniProt P01116); assay: (§1) Inhibition of wild-type GDP-bound biotinylated-KRAS (unknown origin) assessed as suppression of SOS1-mediated nucleotide exchange by measuring reduction in KRAS-RAF RBD complex formation preincubated for 60 mins followed by SOS1 addition and further incubated for 60 mins and subsequent addition of KRAS-RAF RBD mixture measured after 30 to 60 mins by FRET assay
GTPase KRas [2] = target: T2, GTPase KRas (Homo sapiens, UniProt P01116, G12D); assay: Inhibition of KRAS G12D mutant in human ASPC1 cells assessed as reduction in ERK phosphorylation measured after 4 hrs by HTRF assay; format: cell-based
GTPase KRas [3] = target: T1, GTPase KRas; assay: Thermal stabilization of wild-type GDP-bound KRAS (1 to 169 residues) (unknown origin) assessed as melting temperature incubated for 1 hrs by differential scanning fluorimetry assay
[4] = test system: GTPase KRas (Homo sapiens), P01116 [G12D]; assay: Thermal stabilization of GDP-bound KRAS G12D mutant (1 to 169 residues) (unknown origin) assessed as melting temperature incubated for 1 hrs by differential scanning fluorimetry assay
GTPase KRas [5] = target: T2, GTPase KRas; assay: as §1, with “of” for “of wild-type”, “biotinylated-KRAS G12D mutant (1 to 169 residues)” for “biotinylated-KRAS”, “KRAS G12D mutant-RAF” for “KRAS-RAF”
LS-513 = assay: Antiproliferative activity against human LS-513 cells assessed as reduction in cell viability measured after 5 days by Cell-Titer Glo assay; format: functional, cell-based; settings: LS-513, 120 h
[6] = Selectivity ratio of IC50 for RAS initiative wild-type cells to IC50 for RAS initiative G12D cells; format: functional
AGS = assay: Antiproliferative activity against human AGS cells assessed as reduction in cell viability measured after 5 days by Cell-Titer Glo assay; format: functional, cell-based; settings: 120 h
[7] = Antiproliferative activity against RAS initiative wild-type cells assessed as reduction in cell viability after 5 days of treatment by Cell-Titer Glo assay; format: functional, cell-based; settings: Homo sapiens, 120 h
[8] = Antiproliferative activity against human GP2d cells assessed as reduction in cell viability measured after 5 days by Cell-Titer Glo assay; format: functional, cell-based; settings: 120 h
SK-LU-1 = assay: Antiproliferative activity against human SK-LU-1 cells assessed as reduction in cell viability measured after 5 days by Cell-Titer Glo assay; format: functional, cell-based; settings: SK-LU-1, 120 h
[9] = Antiproliferative activity against human SNU-1033 cells assessed as reduction in cell viability measured after 5 days by Cell-Titer Glo assay; format: functional, cell-based; settings: SNU-1033, 120 h
ASPC1 [10] = assay: Antiproliferative activity against human ASPC1 cells assessed as reduction in cell viability measured after 5 days by Cell-Titer Glo assay; format: functional, cell-based; settings: ASPC1, 120 h
Summary of the method: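 AsPC-1 PDAC cells (KRAS G12D) grown in three-dimensional culture; viability read by Cell-Titer Glo luminescence.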

HPAC = assay: Antiproliferative activity against human HPAC cells assessed as reduction in cell viability measured after 5 days by Cell-Titer Glo assay; format: functional, cell-based; settings: 120 h
[11] = Antiproliferative activity against RAS initiative G12D cells assessed as reduction in cell viability after 5 days of treatment by Cell-Titer Glo assay; format: functional, cell-based; settings: Homo sapiens, 120 h
HPAF-II = assay: Antiproliferative activity against human HPAF-II cells assessed as reduction in cell viability measured after 5 days by Cell-Titer Glo assay; format: functional, cell-based; settings: 120 h
[12] = Antiproliferative activity against human Panc 04.03 cells assessed as reduction in cell viability measured after 5 days by Cell-Titer Glo assay; format: functional, cell-based; settings: Panc 04.03, 120 h
Homo sapiens = species: Homo sapiens; assay: Selectivity ratio of IC50 for wild-type GDP-bound biotinylated-KRAS (unknown origin) to IC50 for GDP-bound biotinylated-KRAS G12D mutant (1 to 169 residues) (unknown origin)
ASPC1 [13] = assay: Antitumor activity against human ASPC1 cells xenografted in mouse assessed as tumor regression at 20 mg/kg bid for 28 days relative to control; format: functional; settings: time 28 day
Summary of the method: (§2)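 Mice bearing AsPC-1 (KRAS G12D pancreatic ductal adenocarcinoma) xenografts were given repeated twice-daily doses of 3, 10 or 20 mg/kg alongside a vehicle control group, with n = 8 per group. Tumor growth inhibition or regression was assessed against vehicle, with body weight also tracked. Group means were reported with SEM, and P values were calculated versus vehicle.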

[14] = Toxicity in human ASPC1 cell xenografted mouse at 3 to 20 mg/kg bid administered for 28 days; format: organism-based; settings: in vivo, 672 h, dose 3-20 mg/kg, time 28 day
Summary of the method: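 Mice bearing AsPC-1 KRAS G12D PDAC xenografts dosed BID at 3, 10 or 20 mg/kg alongside a vehicle control group. Body weight change tracked over the treatment period together with tumour growth. Group means, n = 8, with SEM.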

ASPC1 [15] = assay: Antitumor activity against human ASPC1 cells xenografted in mouse assessed as inhibition of tumor growth at 3 mg/kg bid for 28 days relative to control; format: functional; settings: ASPC1, 672 h, time 28 day, read-out: TGI; summary of the method: as §2
ASPC1 [16] = assay: Antitumor activity against human ASPC1 cells xenografted in mouse assessed as inhibition of tumor growth at 10 mg/kg bid for 28 days relative to control; format: functional; settings: ASPC1, 672 h, time 28 day, read-out: TGI; summary of the method: as §2
ASPC1 [17] = assay: Antitumor activity against human ASPC1 cells xenografted in mouse assessed as inhibition of tumor growth at 20 mg/kg bid for 28 days relative to control; format: functional; design: scale not given: the % may be the effect or the level left; settings: time 28 day; summary of the method: as §2

Compound	IC50 (GTPase KRas [1]) [nM]	IC50 (GTPase KRas [2]) [nM]	ΔTm (GTPase KRas [3]) [°C]	ΔTm [4] [°C]	IC50 (GTPase KRas [5]) [nM]	further results
Cc1cc(N)nc(-c2c(Cl)cc3c(N4CCNC[C@@H]4C)nc(OC[C@@H]4CCCN4C)nc3c2F)c1C(F)(F)F	> 1000	> 10000	1.4	2.6	76.9	–
N#Cc1c(N)sc2c(F)ccc(-c3c(Cl)cc4c(N5C[C@H]6CC[C@@H](C5)N6)nc(OCC5(CN6CC[C@@H](F)C6)CC5)nc4c3F)c12	9.2	30	12	17.8	1	–
N#Cc1c(N)sc2c(F)ccc(-c3c(Cl)cc4c(N5C[C@H]6CC[C@@H](C5)N6)nc(OC[C@@]56CCCN5C[C@H](F)C6)nc4c3F)c12	4.2	4.3	13.4	20.2	0.98	IC50 (LS-513): 7.5 nM; Ratio IC50 [6]: >100; IC50 (AGS): 1.2 nM; IC50 [7]: 3440 nM; IC50 [8]: 0.2 nM; IC50 (SK-LU-1): 1.4 nM; IC50 [9]: 1890 nM; IC50 (ASPC1 [10]): 15.1 nM; IC50 (HPAC): 3.4 nM; IC50 [11]: 33.4 nM; IC50 (HPAF-II): 14.2 nM; IC50 [12]: 58.6 nM
N#Cc1c(N)sc2c(F)ccc(-c3c(Cl)cc4c(N5C[C@H]6CC[C@@H](C5)N6)ncnc4c3F)c12	> 1000	1080	3.7	7.4	5.32	Ratio IC50 (Homo sapiens): 188
N#Cc1c(N)sc2c(F)ccc(-c3c(C(F)(F)F)cc4c(N5C[C@H]6CC[C@@H](C5)N6)nc(OC[C@@]56CCCN5C[C@H](F)C6)nc4c3F)c12	3.9	2.1	8.3	20.8	0.86	Activity (ASPC1 [13]): 54%; IC50 (LS-513): 2 nM; Ratio IC50 [6]: >100; Activity [14]: Non-Toxic; IC50 (AGS): 0.7 nM; IC50 [7]: 978 nM; IC50 [8]: 0.2 nM; IC50 (SK-LU-1): 0.5 nM; IC50 [9]: 623 nM; IC50 (ASPC1 [10]): 3.5 nM; IC50 (HPAC): 1.8 nM; IC50 [11]: 5.8 nM; inhibition in vivo at 3 mg/kg (ASPC1 [15]): 51%; IC50 (HPAF-II): 7.2 nM; IC50 [12]: 10.6 nM; inhibition in vivo at 10 mg/kg (ASPC1 [16]): 77%
Cc1cc(N)nc(-c2c(Cl)cc3c(N4C[C@H]5CC[C@@H](C4)N5)nc(OCC45CCCN4CCC5)nc3c2F)c1C(F)(F)F	214	928	4.6	10.9	2.1	–
Cc1cc(N)nc(-c2c(Cl)cc3c(N4C[C@H]5CC[C@@H](C4)N5)nc(OC[C@@]45CCCN4C[C@H](F)C5)nc3c2F)c1C(F)(F)F	153	89.9	5.2	11.7	2.1	–
Cc1cc(N)nc(-c2c(Cl)cc3c(N4C[C@H]5CC[C@@H](C4)N5)nc(OC[C@@H]4CCCN4C)nc3c2F)c1C(F)(F)F	> 1000	941	1.9	7.3	3.5	Ratio IC50 (Homo sapiens): > 286
C#Cc1c(F)ccc2cc(O)cc(-c3ncc4c(N5C[C@H]6CC[C@@H](C5)N6)nc(OC[C@@]56CCCN5C[C@H](F)C6)nc4c3F)c12 [MRTX-1133]	–	–	–	–	–	IC50 (LS-513): 8.1 nM; Ratio IC50 [6]: >100; Activity [14]: Non-Toxic; IC50 (AGS): 3.2 nM; IC50 [7]: 6470 nM; IC50 [8]: 0.4 nM; IC50 (SK-LU-1): 2.7 nM; IC50 [9]: 4980 nM; IC50 (ASPC1 [10]): 11 nM; IC50 (HPAC): 4.2 nM; IC50 [11]: 16.4 nM; inhibition in vivo at 3 mg/kg (ASPC1 [15]): 61%; IC50 (HPAF-II): 14.9 nM; IC50 [12]: 27.6 nM; Activity (ASPC1 [17]): 94%; inhibition in vivo at 10 mg/kg (ASPC1 [16]): 83%
Nc1cc2ccccc2c(-c2c(Cl)cc3c(N4C[C@H]5CC[C@@H](C4)N5)nc(OC[C@@]45CCCN4C[C@H](F)C5)nc3c2F)n1	> 1000	2970	0.8	4.3	12.8	–
Nc1cc2cccc(F)c2c(-c2c(Cl)cc3c(N4C[C@H]5CC[C@@H](C4)N5)nc(OC[C@@]45CCCN4C[C@H](F)C5)nc3c2F)n1	> 1000	1030	2.2	7.4	6	–
N#Cc1c(N)sc2c(F)ccc(-c3cc4nc(OC[C@@]56CCCN5C[C@H](F)C6)nc(N5C[C@H]6CC[C@@H](C5)N6)c4cc3Cl)c12	11.6	42.9	9.4	16	1.5	–
Nc1nc2c(-c3c(Cl)cc4c(N5C[C@H]6CC[C@@H](C5)N6)nc(OC[C@@]56CCCN5C[C@H](F)C6)nc4c3F)ccc(F)c2s1	39.6	149	7.2	14.7	3.8	–
CN1CCC[C@H]1COc1nc(N2C[C@H]3CC[C@@H](C2)N3)c2cc(Cl)c(-c3ccc(F)c4sc(N)c(C#N)c34)c(F)c2n1	17	138	10.3	17.1	1.3	–
